# Screening results from PubChem.
# GPR7 antagonist: GPR7 receptor antagonists, primary screen, cell-based, fluorescence, single concentration; Neuropeptides B/W receptor type 1 (Homo sapiens), P48145; GPR7-expressing cells, fluorescence antagonist assay; inhibition, % at 4.4 µM; 290,000 tested, 1.1% active; in the data active = inhibition above about 16%, passing the limit was not always enough;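 also: cells stimulated with the agonist NPW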
# Target sequence (P48145 whole entry, looked up): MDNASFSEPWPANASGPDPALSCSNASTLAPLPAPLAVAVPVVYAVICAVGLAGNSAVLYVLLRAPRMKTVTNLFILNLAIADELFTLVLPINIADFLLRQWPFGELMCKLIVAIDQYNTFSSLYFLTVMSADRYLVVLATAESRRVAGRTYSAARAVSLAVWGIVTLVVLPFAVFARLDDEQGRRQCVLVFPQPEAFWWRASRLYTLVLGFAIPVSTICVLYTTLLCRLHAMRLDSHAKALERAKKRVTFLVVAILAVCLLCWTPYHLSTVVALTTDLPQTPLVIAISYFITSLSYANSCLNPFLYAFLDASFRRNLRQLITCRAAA
# TAAR1 agonist: human TAAR1 agonists, primary screen, Fluo-8 calcium fluorescence, CHO RD-HGA16 cells. vehicle wells 0%, saturating PEA agonist 100%. Trace amine-associated receptor 1 (Homo sapiens), Q96RJ0. 360,000 tested, 0.99% active. activation, % at 3 µM. AID 624467, 2012;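 active = activation above the mean activation of all test compounds in the run plus 3 SD, cut at about 38% in these data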
# Target sequence (Q96RJ0 whole entry, looked up): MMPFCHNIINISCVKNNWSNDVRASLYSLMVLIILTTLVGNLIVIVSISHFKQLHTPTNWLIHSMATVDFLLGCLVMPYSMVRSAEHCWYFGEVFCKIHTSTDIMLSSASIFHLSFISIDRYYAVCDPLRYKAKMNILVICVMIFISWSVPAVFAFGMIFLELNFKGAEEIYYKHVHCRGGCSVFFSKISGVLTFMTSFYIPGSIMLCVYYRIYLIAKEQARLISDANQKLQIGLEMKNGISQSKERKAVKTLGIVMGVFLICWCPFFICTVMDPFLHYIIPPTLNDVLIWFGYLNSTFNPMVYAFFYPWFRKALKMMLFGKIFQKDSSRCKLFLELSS
#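 System: CHO-derived RD-HGA16 cells with stable Gα16 and human TAAR1 / Times: 17-24 h plating, Fluo-8 75 min 37 °C, 30 min RT / Technique: calcium-sensitive Fluo-8 signal, excitation 470-495, emission 515-575 nm / Measure: % activation relative to PEA EC100 response / Benchmarks: DMSO and PEA EC100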
# DAGLB inh: DAGLB lipase inhibitors, primary screen, biochemical, fluorescence, HTS; HEK293T DAGLB membrane lysate, EnzChek fluorogenic substrate; AID 504411, 2011; Diacylglycerol lipase-beta (Homo sapiens), Q8NCG7; inhibition, % at 5.17 µM; 340,000 tested, 0.059% active; in the data active = inhibition above about 34%
# TAAR1 antagonist: human TAAR1 antagonists, primary screen, Fluo-8 calcium fluorescence, CHO RD-HGA16 cells | Trace amine-associated receptor 1 (Homo sapiens), Q96RJ0 | inhibition, % at 3 µM | 360,000 tested, 1.5% active | AID 624466, 2012 | antagonist;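 active = inhibition above a per-plate cutoff, the mean inhibition of test compounds on that plate plus 3 SD, cut at about 49% in these data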
#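 Test system: hTAAR1-expressing CHO RD-HGA16 cells, Gα16-coupled; Probe or stimulus: EC80 β-phenethylamine stimulus; Compound dosing: single nominal final test compound concentration of 3 µM; Timing: 140 s kinetic read after compound, 140 s after agonist; Signal: Fluo-8 calcium-sensitive fluorescence; Measure: % inhibition of agonist calcium response; Controls: DMSO and EC80 PEA controls.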
# MPTP inh: mitochondrial permeability transition pore inhibitors, primary screen, biochemical, isolated mouse mitochondria, absorbance; Ca2+ swelling absorbance, 30 min; inhibition, % at 10 µM; 360,000 tested, 1.4% active;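 active = inhibition of 50% or more, scaled per plate between neutral and stimulator controls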
# Hits are given with their value; i = inactive; nt = no result shown. The list is not random: actives were taken first. Their share in the collection is about 4%.
SMILES,GPR7 antagonist,TAAR1 agonist,DAGLB inh,TAAR1 antagonist,MPTP inh
COc1ccc(C2CC(=O)C(c3ccc(C#N)cc3)=CN2Cc2ccccc2)cc1 (centres undefined),nt,i,nt,i,nt
COc1ccc([C@H]2CC(=O)C=C(c3cccc4c3sc3ccccc34)C2)cc1OC,nt,i,i,i,i
Cc1ccccc1CSc1nnc(-c2ccco2)n1Cc1ccco1,17,i,i,i,i
O=C(O)C(c1ccccc1)N1C(=O)/C(=C/c2cccs2)SC1=S (centres undefined),i,i,i,i,i
O=C(NCCc1ccccc1)c1cc(-c2ccccc2)c(N2CCOCC2)s1,nt,i,i,i,i
COCC(=O)N1C[C@H]2CON(C)[C@H]2C[C@H]1c1cccc(-c2ccccc2)c1,nt,i,i,i,i
O=C(N/N=C/c1cccc(OC(=O)c2cccc(Br)c2)c1)c1cccnc1,i,i,i,57.5,i
COc1ccc(-c2cn(-c3ccc(OC)cc3)c3[n+]2-c2ccccc2CC3)cc1,24.4,i,i,i,i
CC(C)c1ccccc1NC(=O)Nc1nc(C(N)Cc2ccc(C(F)(F)F)cc2)cs1 (centres undefined),nt,38,nt,i,i
CCCCC(CC)C(=O)Oc1ccc(O)c(C(C)(C)C)c1 (centres undefined),30.5,i,i,i,i
COc1cc(CNC(=O)OC2CC3CC2[C@H]2CCCCN2C3=O)cc(OC)c1 (some centres undefined),nt,i,nt,i,i
CCCCN(CCCC)CCCNC(=O)Cn1cc(C)c(=O)[nH]c1=O,nt,i,nt,i,nt
CN1CCN(C(=O)C[C@@H]2C=C[C@H](NS(=O)(=O)c3cccc(F)c3)[C@@H](CO)O2)CC1,nt,i,nt,i,i
C/C(=N\NC(=O)c1ccc(N/N=C(\C)c2ccc(O)cc2)cc1)c1ccc(O)cc1,i,i,i,56.5,i
CCCCN1C(=O)C(CC(=O)NCCCCc2ccccc2)CC(C(=O)N2CCCCCC2)=C1C (centres undefined),nt,i,nt,i,i
C[C@H](CO)N1C[C@H](C)[C@@H](CN(C)C(=O)Nc2ccc(C(F)(F)F)cc2)Oc2c(NC(=O)Nc3ccc(C(F)(F)F)cc3)cccc2C1=O,nt,i,i,57.8,i
CC(C)C[C@H]1CN=C(Nc2ccccc2)N1CCC1CCCC1,i,i,i,i,i
CCn1c(=O)c(C(=O)NNC(=O)c2ccccc2Br)c(O)c2ccccc21,i,45.5,i,i,i
O=C(Nc1ccc(Cl)c(Cl)c1)N(CCCN1CCOCC1)Cc1cccs1,i,45.6,i,i,i
Cc1cc(C(=O)N/N=C/c2cc(Br)ccc2OC(=O)c2ccccc2)n[nH]1,i,i,i,51.2,i
CCn1c(=O)c(C(=O)NNC(=O)c2cccc(Cl)c2)c(O)c2ccccc21,i,37.6,i,70.8,i
Cc1[nH]nc(SCC(=O)NCCc2ccccc2)c1[N+](=O)[O-],i,39.3,i,74.8,i
Clc1cccc(CSc2nnc(-c3ccccn3)n2Cc2ccco2)c1,21,i,i,i,i
COc1ccc(NC(=O)c2cc(C)nc3ccccc23)cc1S(=O)(=O)N1CCOCC1,nt,i,i,i,i
COc1ccc(NC(=O)N(C)C[C@H]2OCCCC[C@H](C)Oc3ccc(NC(=O)Nc4cccc5ccccc45)cc3C(=O)N([C@@H](C)CO)C[C@H]2C)cc1,nt,i,nt,i,nt
SMILES,GPR7 antagonist,TAAR1 agonist,DAGLB inh,TAAR1 antagonist,MPTP inh
C/C(=N/Nc1ccc([N+](=O)[O-])cc1)c1c[nH]c2ccccc12,i,i,i,i,i
COc1cc(C2(c3ccc(O)c(OC)c3)C(=O)Nc3c(C)cc(Br)cc32)ccc1O,nt,i,i,51.2,i
CN1CCN(c2ncnc3c2ncn3[C@H]2CN(Cc3cccnc3)C[C@@H](CO)O2)CC1,nt,i,nt,i,i
COc1ccc(-c2ccc3[nH]c4c(c3c2)CCN2C(=O)[C@@H]([C@H](C)O)[C@@H](N(C)C(=O)Nc3ccc(F)cc3)C[C@@H]42)cc1,nt,i,i,49,i
CCCC(=O)N(Cc1cc2cccc(C)c2[nH]c1=O)c1ccccc1OC,21,i,i,i,i
O=C1N[C@@H](c2ccccc2)COC(=O)[C@H](Cc2ccc(F)cc2)C/C=C\C[C@H]1CC(=O)N(CCO)Cc1ccccc1,nt,i,i,i,i
C/C=C(\C)C(=O)NCCN1C2=NC[C@H](C)N2C[C@@H]1Cc1ccc(OC)cc1,i,i,i,i,i
COc1ccc(CCNC(=O)c2ccc(Cl)c(S(=O)(=O)N3CCCC3)c2)cc1,nt,i,i,i,i
Cn1nc(CC(=O)Nc2ncc(Br)s2)c2ccccc2c1=O,i,44.2,i,i,i
C=CCNC(=O)/C(C#N)=C/c1ccccc1OCc1ccc(C(=O)OC)cc1,i,i,i,49.4,i
Cc1cc(O)cc(=O)n1-c1cc(Cl)cc(Cl)c1,nt,i,nt,i,nt
COc1ccc(CC(=O)NCc2nn(-c3ccccc3)nc2C)cc1OC,i,i,i,i,i
CN(C)S(=O)(=O)c1cccc(NC(=O)COC(=O)[C@H](Cc2ccccc2)NC(=O)c2ccco2)c1,nt,i,i,55,i
CC(C)c1nnc(N2C(=O)C(O)=C(C(=O)c3cccs3)C2c2ccccc2)s1 (centres undefined),i,40,i,i,i
Cc1ccc(S(=O)(=O)Nc2cccnc2)cc1,i,i,i,i,i
CCCCCn1c2c(c(=N)c3ccccc31)CCC2,i,i,i,i,i
COc1cc(-c2cc(C(=O)Nc3ccc(S(=O)(=O)NCc4ccco4)cc3)c3ccccc3n2)cc(OC)c1OC,i,i,i,57,i
CCOC(=O)C1CCN(C(=O)CCn2c(=O)oc3ccccc32)CC1,nt,i,i,i,i
CCOC(=O)[C@]12CCC=C1N(CCC1=CCCCC1)C(=O)[C@H](CC(=O)N1CCSCC1)C2,nt,i,nt,i,i
COC(=O)c1cc2c(c3c4cc(C)ccc4n(S(=O)(=O)c4ccc(C)cc4)c13)C(=O)N(C)C2,nt,i,nt,i,nt
CSc1ccc(CCNC(=O)c2cc(-c3ccccc3)c(N3CCOCC3)s2)cc1,i,i,i,i,i
CCN1C(=O)N/C(=C/c2ccc(Sc3ccc(C)cc3)o2)C1=O,i,i,i,65,i
COc1ccc(CNC(=O)Nc2nc(C(N)Cc3ccc(C(F)(F)F)cc3)cs2)cc1 (centres undefined),nt,44,nt,49,i
CCc1cccc(CC)c1NC(=O)Cn1c(-c2ccccc2Cl)nc2ccccc21,18.5,i,i,i,i
O=C(c1ccc(CS(=O)(=O)c2ccc(Br)cc2)o1)N1CCN(c2ccc(F)cc2)CC1,i,i,i,52.4,i
Cc1[nH]c2ccccc2c1C(C[N+](=O)[O-])c1ccco1 (centres undefined),i,i,i,i,i
CCN(C[C@H]1N[C@@](CC)(C(=O)OC)[C@H]2C(=O)N(Cc3ccccc3)C(=O)[C@@H]12)C(=O)c1ccc(C(C)(C)C)cc1,nt,i,i,53.9,i
